The values below come from ChEMBL document CHEMBL1127294, “Development of a model for the delta opioid receptor pharmacophore. 1. Conformationally restricted Tyr1 replacements in the cyclic delta receptor selective tetrapeptide Tyr-c[D-Cys-Phe-D-Pen]OH (JOM-13)” (J Med Chem, 1994).

Peptide text beside a SMILES is read from it.

In assay [1] the target is T1, Mu-type opioid receptor (Cavia porcellus, UniProt P97266). The experiment in a line: Inhibitory concentration of compound against mu opioid receptor in guinea pig ileum assay. The assay is classed as tissue-based. In outline: (§1)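 Electrically stimulated tissue in Krebs bicarbonate, 37 °C, 95% O2/5% CO2, 0.1 Hz, supramaximal voltage. MVD used male ICR mouse vas deferens, Mg-free buffer, 0.5 g tension, 2.0 ms pulses. GPI used male Hartley guinea pig ileum myenteric plexus strips, 1 g tension, 0.4 ms pulses. Cumulative agonist doses, 3 min each. IC50 from Hill fit to mean inhibition data, 2–4 tissues.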

For assay [2], the target named is Opioid receptors; mu & delta (UniProt P41143+P35372). The experiment in a line: Ratio of IC50 against mu opioid to IC50 against delta opioid receptor. In outline:
as §1

The target in assay [3] is T1, Mu-type opioid receptor. Briefly: Displacement of [3H]DAMGO from mu opioid receptor of guinea pig brain membrane.
Assay [4] addresses Delta-type opioid receptor (Mus musculus, UniProt P32300). The experiment in a line: Inhibitory concentration against delta opioid receptor in mouse vas deferens assay. Type of assay: tissue-based. In outline:
as §1

Opioid receptors; mu & delta, sequence (P35372 whole entry, looked up): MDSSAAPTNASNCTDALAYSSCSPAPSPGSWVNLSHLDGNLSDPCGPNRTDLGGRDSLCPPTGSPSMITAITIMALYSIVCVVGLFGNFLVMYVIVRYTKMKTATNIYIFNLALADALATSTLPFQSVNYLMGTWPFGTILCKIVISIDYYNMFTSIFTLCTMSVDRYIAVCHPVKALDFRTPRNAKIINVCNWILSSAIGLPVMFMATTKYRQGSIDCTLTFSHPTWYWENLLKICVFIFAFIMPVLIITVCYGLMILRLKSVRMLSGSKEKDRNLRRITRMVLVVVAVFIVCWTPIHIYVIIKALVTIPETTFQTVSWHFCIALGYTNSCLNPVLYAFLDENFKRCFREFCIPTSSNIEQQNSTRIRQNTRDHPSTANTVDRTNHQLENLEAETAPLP
Opioid receptors; mu & delta, sequence (P41143 whole entry, looked up): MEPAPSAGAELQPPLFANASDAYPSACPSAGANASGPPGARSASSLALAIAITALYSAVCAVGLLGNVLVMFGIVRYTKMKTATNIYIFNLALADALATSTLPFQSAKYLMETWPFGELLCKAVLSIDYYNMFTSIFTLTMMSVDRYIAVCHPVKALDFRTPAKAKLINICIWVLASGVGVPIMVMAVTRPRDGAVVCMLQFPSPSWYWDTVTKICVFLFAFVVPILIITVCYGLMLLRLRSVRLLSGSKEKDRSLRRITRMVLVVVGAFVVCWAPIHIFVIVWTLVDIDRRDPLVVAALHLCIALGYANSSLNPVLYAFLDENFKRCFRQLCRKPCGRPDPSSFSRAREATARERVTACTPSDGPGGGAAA
Delta-type opioid receptor, sequence (P32300 whole entry): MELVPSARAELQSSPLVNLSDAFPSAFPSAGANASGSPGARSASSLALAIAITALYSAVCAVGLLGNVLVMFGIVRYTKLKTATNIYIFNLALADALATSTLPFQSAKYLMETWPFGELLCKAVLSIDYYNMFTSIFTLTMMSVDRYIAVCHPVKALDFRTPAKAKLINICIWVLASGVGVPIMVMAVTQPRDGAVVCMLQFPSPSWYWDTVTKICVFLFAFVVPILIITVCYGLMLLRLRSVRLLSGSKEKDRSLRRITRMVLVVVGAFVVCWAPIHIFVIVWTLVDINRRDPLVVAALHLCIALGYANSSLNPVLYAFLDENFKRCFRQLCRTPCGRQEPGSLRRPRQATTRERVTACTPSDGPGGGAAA
T1 sequence (P97266 whole entry): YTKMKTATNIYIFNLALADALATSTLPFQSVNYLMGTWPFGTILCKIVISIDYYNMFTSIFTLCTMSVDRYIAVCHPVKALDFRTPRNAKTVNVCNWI

What is called IC50 is the concentration that inhibits the measured activity by half. Read a high IC50 as a need for much substance. A word on the Ki: it is a measure of affinity in units of concentration, obtained from inhibition or displacement. As for `CC1(C)SSC[C@H](NC(=O)C2(N)CCc3cc(O)ccc3C2)C(=O)N[C@@H](Cc2ccccc2)C(=O)N[C@@H]1C(=O)O` (single isomer, unassigned), the IC50 was determined as 4300 nM on Mu-type opioid receptor [1] and 340 nM in assay [4]. The Ratio in assay [2] worked out at 13. The molecule further displayed a Ki on Mu-type opioid receptor [3] of 310 nM.

For the molecule `CC1(C)SSC[C@H](NC(=O)[C@@](C)(N)Cc2ccc(O)cc2)C(=O)N[C@@H](Cc2ccccc2)C(=O)N[C@@H]1C(=O)O` (HELM PEPTIDE1{[C[C@](N)(Cc1ccc(O)cc1)C(=O)[*:2]].C.F.[Pen]}$PEPTIDE1,PEPTIDE1,2:R3-4:R3$$$V2.0), the Ki on Mu-type opioid receptor [3] was > 10000 nM.

In the case of `CC1(C)SSC[C@H](NC(=O)[C@H]2NCC[C@H]2c2ccc(O)cc2)C(=O)N[C@@H](Cc2ccccc2)C(=O)N[C@@H]1C(=O)O`, the IC50 came out at 12000 nM on Mu-type opioid receptor [1] and 75 nM in assay [4]. Further, in assay [2], the Ratio was determined as 160. The molecule also showed a Ki on Mu-type opioid receptor [3] of 720 nM.

Consider `CC1(C)SSC[C@H](NC(=O)[C@@]2(N)Cc3ccc(O)cc3C2)C(=O)N[C@@H](Cc2ccccc2)C(=O)N[C@@H]1C(=O)O`, for which the values for the IC50 (against Mu-type opioid receptor [1]; in assay [4]) were > 10000 nM and 340 nM, respectively. The Ratio in assay [2] was > 29. The affinity at Mu-type opioid receptor [3], expressed as Ki, was 840 nM.

As for `CC1(C)SSC[C@H](NC(=O)C2NCC[C@@H]2c2ccc(O)cc2)C(=O)N[C@@H](Cc2ccccc2)C(=O)N[C@@H]1C(=O)O` (single isomer, unassigned), the inhibition constant (Ki) at Mu-type opioid receptor [3] worked out at 10000 nM.

In the case of `CC1(C)SSC[C@H](NC(=O)[C@@H](N)Cc2ccc(O)cc2)C(=O)N[C@@H](Cc2ccccc2)C(=O)N[C@@H]1C(=O)O`, the IC50 in assay [4] was 4.2 nM.

As to `CC1(C)SSC[C@H](NC(=O)C2NCC[C@H]2c2ccc(O)cc2)C(=O)N[C@@H](Cc2ccccc2)C(=O)N[C@@H]1C(=O)O` (single isomer, unassigned), the Ki on Mu-type opioid receptor [3] was found to be 4440 nM.

Turning to `CC1(C)SSC[C@H](NC(=O)C2(N)Cc3ccc(O)cc3C2)C(=O)N[C@@H](Cc2ccccc2)C(=O)N[C@@H]1C(=O)O` (single isomer, unassigned), the Ki at Mu-type opioid receptor [3] was > 10000 nM.

In the case of `CC1(C)SSC[C@H](NC(=O)[C@]2(N)CCc3cc(O)ccc3C2)C(=O)N[C@@H](Cc2ccccc2)C(=O)N[C@@H]1C(=O)O`, the IC50 on Mu-type opioid receptor [1] amounted to 1800 nM; in assay [4] it was 110 nM. Besides, the Ratio in assay [2] came out at 16. At Mu-type opioid receptor [3], this molecule returned a Ki of 230 nM.

In the case of `CC1(C)SSC[C@H](NC(=O)[C@H]2NCC[C@@H]2c2ccc(O)cc2)C(=O)N[C@@H](Cc2ccccc2)C(=O)N[C@@H]1C(=O)O`, the IC50 against Mu-type opioid receptor [1] was found to be 770 nM; in assay [4], 1.6 nM. The Ratio in assay [2] came out at 480. Besides, on Mu-type opioid receptor [3], the Ki came out at 110 nM.

Consider `CC1(C)SSC[C@H](NC(=O)[C@@H]2Cc3ccc(O)cc3CN2)C(=O)N[C@@H](Cc2ccccc2)C(=O)N[C@@H]1C(=O)O` (HELM PEPTIDE1{[O=C([C@@H]1Cc2ccc(O)cc2CN1)[*:2]].C.F.[Pen]}$PEPTIDE1,PEPTIDE1,2:R3-4:R3$$$V2.0), for which the Ki at Mu-type opioid receptor [3] was > 10000 nM.
